HCV NS3 hel inh = inhibitors of Hepatitis C virus NS3 helicase; inhibition, % at 10.9 µM; NS3 helicase DNA unwinding, Cy5 molecular beacon fluorescence; AID 1800; 0.56% of 290,000 active;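 active = inhibition above the mean of all tested compounds plus 3 SD, set per campaign, cut at about 35% in these data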
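Test system: hepatitis C virus NS3 helicase domain fragment enzyme. Also added: annealed dual-labelled DNA beacon duplex, ATP-started. Timing: 60 min unwinding reaction at 25 °C after ATP addition. Technique: Cy5 fluorescence. Measure: % inhibition of unwinding.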
MLLE-PAM2 inh = inhibitors of microRNA-mediated deadenylation, human PABP1 MLLE binding | P11940 | 0.36% of 360,000 active | inhibition, % at 20 µM | GST-MLLE / FITC-PAM2 fluorescence polarization; in the data active = inhibition above about 35%, passing the limit was not always enough
Target sequence (P11940 whole entry, looked up): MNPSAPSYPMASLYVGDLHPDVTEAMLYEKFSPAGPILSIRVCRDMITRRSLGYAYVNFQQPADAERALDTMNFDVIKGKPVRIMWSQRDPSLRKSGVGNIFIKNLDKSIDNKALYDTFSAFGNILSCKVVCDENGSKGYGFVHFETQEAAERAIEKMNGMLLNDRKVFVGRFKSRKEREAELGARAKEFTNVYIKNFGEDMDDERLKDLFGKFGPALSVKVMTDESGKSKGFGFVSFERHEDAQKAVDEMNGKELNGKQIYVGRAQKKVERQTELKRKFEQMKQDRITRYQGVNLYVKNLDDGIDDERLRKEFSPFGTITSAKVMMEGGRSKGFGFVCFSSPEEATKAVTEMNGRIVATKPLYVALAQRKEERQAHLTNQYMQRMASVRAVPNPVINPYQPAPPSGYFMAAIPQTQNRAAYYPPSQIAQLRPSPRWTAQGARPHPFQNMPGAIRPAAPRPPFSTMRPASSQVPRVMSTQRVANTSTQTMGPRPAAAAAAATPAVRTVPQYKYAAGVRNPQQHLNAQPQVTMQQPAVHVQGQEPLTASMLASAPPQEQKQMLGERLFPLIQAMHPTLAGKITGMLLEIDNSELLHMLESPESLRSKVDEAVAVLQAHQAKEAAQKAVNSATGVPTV
PABP FP inh = PABP-poly(A) binding inhibition | inhibition, % at 35 µM | P11940 | PABP-poly(A) RNA binding, fluorescence polarization | 1% of 290,000 active | AID 2014;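 note: calls also rest on retests at 20 µM and on dose response follow-up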
FID counter = counter-screen for HCV NS3 helicase inhibitors: DNA intercalator displacement; DNA fluorescent intercalator displacement, fluorescence; inhibition, % at 7.9 µM; 0.17% of 290,000 active; in the data active = inhibition above about 37%;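 note: higher means more ethidium bromide displaced from hairpin DNA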
eIF4H inh = inhibitors of RNA binding by human eIF4H. Q15056. AID 2012. 0.94% of 290,000 active. inhibition, % at 35 µM. eIF4H fluorescence polarization binding assay;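 note: calls also rest on retests at 20 µM and on dose response follow-up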
HCV core dimer = HCV core protein dimerization inhibition | TR-FRET GST/Flag-core106 dimerization, 1536-well | inhibition, % at 5 µM | AID 1899 | 0.33% of 300,000 active;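 active = inhibition above the mean of all tested compounds plus 3 SD, set per screening campaign, cut at about 45% in these data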
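Assay system: tagged HCV core106 pair (GST and Flag); medium: KF-containing HEPES buffer, pH 7.45, DTT, CHAPS, BSA; also added: Eu donor and XL665 acceptor anti-tag antibodies; dosing: 5 µM single dose; timing: compound-protein-antibody incubation 4 h at 22.5 °C; signal: TR-FRET 671 and 617 nm emission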
Each line names hits and unclear results; the compound was inactive in the other large screens. Compounds with a hit are over-represented: about 2% of the library has one in this group of screens. Unless noted, the rule behind the calls is not given here.

Oc1c(N=Nc2ccc(F)cc2)ccc2ccccc12	none
CC1(C(=O)NCc2ccccc2Br)CCN1C(=O)CCc1ccc(Cl)cc1Cl (centres undefined)	none (no result: HCV NS3 hel inh, PABP FP inh, FID counter, eIF4H inh, HCV core dimer)
C[n+]1ccccc1/C=C/c1ccc(C#N)cc1	PABP FP inh 93
COc1ccc(-n2c(C)cc(/C=C3\SC(=S)N(Cc4ccco4)C3=O)c2C)cc1	none
C/C=C(\C)C(=O)Nc1cccc(C2=NOC3(C2)C[C@@H](C(N)=O)N(C(=O)/C(C)=C/C)C3)c1 (some centres undefined)	none (no result: HCV NS3 hel inh, FID counter)
CC[C@H](C)[C@H]1CNC(=S)N1CC1CCN(CC)CC1	none (no result: HCV NS3 hel inh, PABP FP inh, FID counter, eIF4H inh, HCV core dimer)
COc1ccc(-c2nnc(NC(=O)c3cccs3)s2)c(OC)c1	eIF4H inh 55
CCOCCOC(=O)C1=C(C)Nc2ccc(C)cc2S1	none
CCOC(=O)c1ccc(N2C(=O)C3C(C2=O)C(C(=O)c2ccc(Cl)cc2)N2CCCC32)cc1 (centres undefined)	PABP FP inh inconclusive, eIF4H inh inconclusive, HCV core dimer 74
CC(=O)OCCNc1cc(N2CCN(C)CC2)c2noc3c2c1C(=O)c1ccccc1-3	none (no result: HCV core dimer)
Cn1c(=O)c2c(ncn2CC(=O)OCC(=O)Nc2cccc(C#N)c2)n(C)c1=O	none (no result: HCV NS3 hel inh, PABP FP inh, FID counter, eIF4H inh, HCV core dimer)
CCOc1ccc(NC(=O)c2ccc(Cl)c(NC(=O)c3ccco3)c2)cc1	none
O=C1CCCC(O)=C1N=Nc1ccc(C(=O)O)cc1	PABP FP inh 79, eIF4H inh 102
CCOC(=O)C1=C(C)Nc2ccc(C)cc2S1	MLLE-PAM2 inh 50.1
OC1c2cc(Cl)cc(Cl)c2N=C2CCCN21 (centres undefined)	none (no result: HCV NS3 hel inh, PABP FP inh, FID counter, eIF4H inh, HCV core dimer)
CCN1CCN(c2cc(N3CCN(C(=O)c4ccco4)CC3)c3c4c(onc24)-c2ccccc2C3=O)CC1	PABP FP inh 122, eIF4H inh 94
O=C(Nc1ccc(F)cc1)c1csc(Cc2ccccc2)n1	eIF4H inh 5.5
CCN(CC)S(=O)(=O)c1cccc(C(=O)N/N=C2\CCCC(=O)C2)c1	PABP FP inh 25.4
Fc1ccc(-n2c(-c3ccco3)nc3nc4ccccc4nc32)cc1	PABP FP inh 94, eIF4H inh 86
CCc1ccccc1NC(=O)C1CCN(S(=O)(=O)c2ccc3c(c2)N(C(C)=O)CCO3)CC1	none
CCN(CC)S(=O)(=O)c1cccc(C(=O)N/N=C/c2cc(OC)c(O)c(OC)c2)c1	none
COc1ccc(-n2c(-c3cccc(OC)c3)nc(=S)c3c2CCCC3)cc1	HCV core dimer 66.5
COc1ccc2sc(-c3ccc(SC)cc3)c(/C=C/c3ccc(OC)c(OC)c3)c2c1	none (no result: HCV NS3 hel inh, PABP FP inh, FID counter, eIF4H inh, HCV core dimer)
CC1CN(C(=O)c2cccc(S(=O)(=O)Nc3ccc(Cl)cc3)c2)CC(C)O1 (centres undefined)	PABP FP inh 66, eIF4H inh active
CC1(C)C(/C=C/C=C/C=C/C=C2\N(CCCCS(=O)(=O)O)c3ccc4ccccc4c3C2(C)C)=[N+](CCCCS(=O)(=O)[O-])c2ccc3ccccc3c21	HCV core dimer 69 (no result: HCV NS3 hel inh, PABP FP inh, FID counter, eIF4H inh)
Cc1cc(C)n(CCc2nc(-c3ccco3)cs2)n1	PABP FP inh 35, eIF4H inh 51
Cc1ccc(CNC(=O)COc2ccc(C)nc2[N+](=O)[O-])cc1	none
CN1CCCCc2c1[nH]c1ccccc1c2=O	PABP FP inh 69, eIF4H inh 59
CN(/N=C/c1cc([N+](=O)[O-])ccc1O)c1ccccc1	none
O=C(Nc1nnc(C2=COCCO2)o1)c1cccc([N+](=O)[O-])c1	none
COCCNc1ncnc2c1ncn2[C@H]1CN(Cc2ccc(-c3ccccc3)cc2)C[C@@H](CO)O1	none (no result: HCV NS3 hel inh, PABP FP inh, FID counter, eIF4H inh, HCV core dimer)
CC1CCN(c2ccc(NC(=O)c3ccc([N+](=O)[O-])o3)cc2)CC1	none (no result: HCV NS3 hel inh, PABP FP inh, FID counter, eIF4H inh)
CCOC(=O)c1c(NC(=O)COC(=O)c2ccc(Cl)nc2)sc(C)c1C	none (no result: HCV NS3 hel inh, PABP FP inh, FID counter, eIF4H inh, HCV core dimer)
Nc1ccc2ncccc2c1N	PABP FP inh 0.7, eIF4H inh 87.4 (no result: HCV NS3 hel inh, FID counter)
CCCN1CCc2c(sc(NC(=O)c3ccc(S(=O)(=O)N(C)c4ccccc4)cc3)c2C(=O)NC)C1	PABP FP inh inconclusive, FID counter 44, eIF4H inh inconclusive
CC(=O)c1ccc(NC(=S)Nc2ccc(Br)c(Cl)c2)cc1	MLLE-PAM2 inh 44
O=C(Nc1ccccc1Cl)Nc1ccnn1C1CCN(C(=O)C2CCOC2)CC1 (centres undefined)	none (no result: HCV NS3 hel inh, PABP FP inh, FID counter, eIF4H inh, HCV core dimer)
Cn1cccc1CC(=O)NNC(=S)NC(=O)c1ccccc1Br	none
CCCCCc1ccc(OCCCC[n+]2ccc(C)cc2)c(CCCCC)c1	FID counter 37.0
CCOc1ccc(/C=C/C(=O)Nc2ccccc2C(F)(F)F)cc1	PABP FP inh 94, eIF4H inh active
O=C(CN1CCCC1)Nc1ccc(-c2nc3cc(NC(=O)CN4CCCC4)ccc3o2)cc1	FID counter 47
CCOc1ccc(-n2c(SC(C)C)nc3c(c2=O)SCC3)cc1	PABP FP inh active
Cc1ccc(OCC(=O)NC(=S)Nc2cccc(NC(=O)c3ccc(Cl)cc3Cl)c2)cc1	none
N#Cc1c(-c2ccco2)ccn(Cc2cccc(F)c2)c1=O	PABP FP inh active, eIF4H inh 69.9
O=C(NCc1ccco1)c1ccc(-c2ccc3nccn3c2)cc1	none (no result: HCV NS3 hel inh, PABP FP inh, FID counter, eIF4H inh, HCV core dimer)
COc1c(O)cc2c(c1O)C1OC(CO)C(O)C(O)C1OC2=O (centres undefined)	none (no result: HCV NS3 hel inh, PABP FP inh, FID counter, eIF4H inh)
CC1=NN(CCC#N)C(=O)/C1=C/c1ccc(N(C)C)cc1	eIF4H inh 77
O=C(Cn1cnc2scc(-c3cccc([N+](=O)[O-])c3)c2c1=O)NCc1ccco1	HCV core dimer 64
CCCS(=O)(=O)NC(=O)C1(C)CCN(C(=O)C2(c3ccc(Cl)cc3)CCCC2)C1 (centres undefined)	none (no result: HCV NS3 hel inh, PABP FP inh, FID counter, eIF4H inh, HCV core dimer)
CCOc1ccc(Nc2cc(Nc3ccccc3OCC)nc(C=C(C#N)C#N)n2)cc1	PABP FP inh 56.2
CC(C)c1ccc(NC(=O)Nc2cc3sccc3n2C)cc1	eIF4H inh inconclusive, HCV core dimer 47
c1cnc2ccc(C(c3nnnn3C3CCCC3)N3CCN(c4nc5ccccc5s4)CC3)cc2c1 (centres undefined)	PABP FP inh 51.0, eIF4H inh active
CC[n+]1c(/C=C/c2ccc(OC(C)=O)c(OC)c2)ccc2ccccc21	none (no result: HCV core dimer)
CCCCOC(=O)C(C#N)c1nc2ccccc2nc1N1CCN(Cc2ccc3c(c2)OCO3)CC1 (centres undefined)	PABP FP inh 85.2, eIF4H inh 53.9
CCCCCn1c(N)c(-c2nc3ccccc3o2)c2c([N+](=O)[O-])nn(CC)c(=O)c21	none
COc1ccccc1NC(=O)C(C)OC(=O)CCCOc1ccccc1 (centres undefined)	none (no result: HCV NS3 hel inh, PABP FP inh, FID counter, eIF4H inh)
CN(CC(=O)Nc1ccccc1C(=O)NC1CC1)Cc1cccs1	none (no result: HCV NS3 hel inh, PABP FP inh, FID counter, eIF4H inh, HCV core dimer)
COc1ccc(Cl)cc1CNC[C@H]1O[C@@H](n2ccc(N)nc2=O)[C@H](O)[C@@H]1O	none (no result: HCV NS3 hel inh, PABP FP inh, FID counter, eIF4H inh, HCV core dimer)
Cc1occc1C(=O)NNC(=O)c1ccccc1[N+](=O)[O-]	none
